In the library only some 2.6% were active in any assay of this set; here they are far more common.
SIAE inh = human SIAE inhibitors, primary screen, biochemical, fluorescence polarization, FP-Rh probe, 1536-well HTS; SIAE FP-Rh probe binding; inhibition, % at 9.66 µM; Sialate O-acetylesterase (Homo sapiens), Q9HAT2; 0.69% of 370,000 active; AID 1053197, 2014;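 active = inhibition above a cutoff: mean of compounds within the control limits plus 3 SD of those, cut at about 17% in these data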;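 note: 0% = plate median of compound wells and 100% = probe without SIAE protein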
HTRA1 inh = HTRA1 serine protease inhibitors, primary screen, biochemical, fluorescence polarization, HTS. Q92743. recombinant HTRA1, FP-rhodamine activity-based probe. inhibition, % at 5.96 µM. 0.5% of 340,000 active; in the data active = inhibition above about 36%;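 note: 0% = enzyme with DMSO and 100% = wells lacking enzyme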
TCR CD3 inh = inhibitors of human TCR-CD3 interaction, primary screen, biochemical, fluorescence, TAMRA-labeled TCR probe; inhibition, % at 9.4 µM; 0.37% of 360,000 active; AID 651800, 2012; in the data active = inhibition above about 19%;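 note: recombinant mutant TCR 2C K166C tagged with TAMRA read by polarization; 0% = receptor in buffer alone and 100% = receptor with positive control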
mABHD4 FP = ABHD4 inhibitors, primary screen, biochemical, fluorescence polarization, mouse | (Lyso)-N-acylphosphatidylethanolamine lipase (Mus musculus), Q8VD66 | purified mABHD4, FP-Rh probe fluorescence polarization | inhibition, % at 8.92 µM | 0.54% of 370,000 active;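 active = inhibition exceeding the mean over every tested compound plus 3 SD, cut at about 30% in these data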;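 note: 0% = plate median of compound wells and 100% = S159A mutant with DMSO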
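Assay system: mouse ABHD4 enzyme, wild type / Also added: fluorescent activity-based probe FP-Rh / Doses: single nominal dose of 8.92 µM, 0.89% DMSO final / Timing: 45 min compound pre-incubation plus 60 min probe step, 25 °C / Signal: FP readout, ex 525 nm / em 598 nm / Control set: S159A mutant/DMSO as 100%, compound-well median as 0%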
PRMT1 FP inh = PRMT1 methyltransferase inhibitors, primary screen, biochemical, fluorescence polarization. Protein arginine N-methyltransferase 1 (Homo sapiens), Q99873. recombinant PRMT1, activity-based probe fluorescence polarization. inhibition, % at 2.79 µM. 1.3% of 370,000 active. AID 652257, 2013;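 active = inhibition above about 21% made by adding two undisclosed values, limit read from the data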
Target sequence (Q99873 whole entry, looked up): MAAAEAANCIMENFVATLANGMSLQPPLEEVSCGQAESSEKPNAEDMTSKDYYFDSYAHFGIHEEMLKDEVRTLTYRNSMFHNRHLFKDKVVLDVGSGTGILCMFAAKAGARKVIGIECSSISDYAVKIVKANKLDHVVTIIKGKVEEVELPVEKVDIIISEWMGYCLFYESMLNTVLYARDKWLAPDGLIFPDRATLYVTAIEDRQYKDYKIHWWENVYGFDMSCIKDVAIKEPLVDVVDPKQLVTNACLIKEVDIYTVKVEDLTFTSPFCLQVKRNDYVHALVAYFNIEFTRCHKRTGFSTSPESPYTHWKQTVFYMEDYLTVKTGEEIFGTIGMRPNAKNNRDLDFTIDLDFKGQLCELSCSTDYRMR
PRMT1 confirm = PRMT1 methyltransferase inhibitors, confirmation, biochemical, fluorescence polarization, triplicate; AID 687036, 2013; inhibition, % at 2.79 µM; 42% of 3,300 active; shares compounds with PRMT1 FP inh; recombinant His-PRMT1, activity-based probe fluorescence polarization;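 active = mean inhibition across replicates above the hit cutoff derived for the earlier primary screen, cut at about 22% in these data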
* hit, by the source's call; / = no result shown.

SMILES	SIAE inh	HTRA1 inh	TCR CD3 inh	mABHD4 FP	PRMT1 FP inh	PRMT1 confirm
CCOC(=O)[C@]12CCCC=C1N(CCCOC)C(=O)[C@@H]2CC(=O)NCCc1ccccc1OC	1	/	/	-8	-8	/
Cc1nc(SCC(=O)c2ccccc2)n[nH]1	2	-2	1	7	54*	43*
Cc1ccc(C)n1C(CC(=O)O)c1ccc(C#N)cc1 (stereo not given)	-2	/	-2	28	27*	0
CN[C@H]1C[C@H]2c3cc(-c4ccc5c(c4)OCO5)ccc3CCN2C[C@H]1[C@H](C)O	0	/	/	4	-4	/
S=C1NC2=C(CCC/C2=C\c2ccccc2)C(c2ccccc2)N1 (stereo not given)	6	-17	-1	11	43*	32*
CCOc1cc(CCNC(=O)c2cc3sccc3n2CC)ccc1OC	-4	/	/	-5	-2	/
Cc1ccc(N2C(=O)C3C4C=CC(CNC(=S)N5CCN(c6cccc(C)c6)C(C)C5)(O4)C3C2=O)cc1 (stereo not given)	3	8	5	1	37*	32*
COC(=O)Nc1ccc(SCC(=O)c2ccccc2)cc1	4	-6	3	-8	26*	21
Cc1ccc(N2CC(C(=O)OCC(=O)c3ccc([N+](=O)[O-])cc3)CC2=O)cc1 (stereo not given)	1	-1	3	4	29*	48*
Cc1ccc(NS(=O)(=O)c2ccc3c(c2)n(C)c(=O)n3C)cc1C	-5	-4	-12	-13	25*	8
Cn1ccnc1Sc1cc(NCCCO)c([N+](=O)[O-])c2nonc12	2	0	1	6	42*	26*
O=C(c1cc(-c2ccccc2)on1)N1CCC(Oc2cccnc2)CC1	1	/	/	6	-2	/
COc1ccc(S[C@]2(C(=O)N3CCOCC3)CC(=O)N(S(=O)(=O)c3ccc(F)cc3)[C@@H]2c2ccc(OC)cc2)cc1	-5	/	/	6	14	/
NS(=O)(=O)c1ccc(NC(=O)/C=C/c2ccco2)cc1	-4	-13	11	-5	8	/
O=C(CCNc1ccccc1)c1cccc([N+](=O)[O-])c1	4	4	1	6	36*	30*
Oc1ccc(N=Nc2ccccc2)o1	-2	1	0	2	35*	49*
Nc1ncnc(Sc2ncccn2)c1[N+](=O)[O-]	-1	0	5	-1	53*	16
CSc1cnn(Cc2ccccc2)c(=O)c1SCc1ccccc1	-2	-22	-5	-2	74*	6
Cc1[nH][nH]c(=O)c1C(c1ccc(-c2ccc(C(=O)O)cc2)o1)c1c(C)[nH][nH]c1=O	12	5	0	3	18	/
CCC(=O)/C=C1\Sc2ccc(OC)cc2N1CC	0	0	1	-3	52*	19
CC(=O)NC1C(=O)N=C(SCC(=O)NCc2ccccc2)NC1=O (stereo not given)	-7	0	1	3	40*	8
O=C(NC1CCCCN(Cc2ccc(Cl)cc2)C1=O)c1c(F)cccc1F (stereo not given)	-4	/	/	-9	-8	/
CC(C)NC(=O)CCn1nnc(-c2cccs2)n1	1	/	/	1	-2	/
C=CCNc1nnc(SC2CC(=O)N(c3ccc(OC)cc3)C2=O)s1 (stereo not given)	-5	-1	-8	4	83*	72*
O=C(O)Cn1cc(/C=N/Nc2ccc([N+](=O)[O-])cn2)c2ccccc21	-3	7	-12	7	28*	6
SMILES	SIAE inh	HTRA1 inh	TCR CD3 inh	mABHD4 FP	PRMT1 FP inh	PRMT1 confirm
COc1ccc(/C(C)=N/Nc2cccc(C(=O)O)c2)cc1OC	3	-4	9	9	2	/
C=CCN1C(=O)[C@H](CC(=O)NCc2cccs2)[C@@]2(C(=O)OCC)CCCC=C12	-3	/	/	2	2	/
O=C(N/N=C/C1=C(N2CCOCC2)C(=C\c2ccccc2)/CC1)Nc1ccccc1	4	-3	-4	9	2	/
COc1cccc(/C=C/C(=O)OCC(=O)NCCNC(=O)COC(=O)/C=C/c2cccc(OC)c2)c1	-4	3	0	5	2	/
COC(=O)[C@@]12CCCCC3=C1N(CCC3)C(=O)[C@H]2CC(=O)N1CCC(c2ccccc2)CC1	4	/	/	-3	3	/
CCCCNS(=O)(=O)CC1NCc2cc(F)ccc21 (stereo not given)	-4	/	/	-5	3	/
CC(=O)c1cccc(NC(=S)NC2CC2)c1	8	3	2	1	-2	/
O=C1C=C(NNC(=O)c2cccnc2)CC(c2ccco2)C1 (stereo not given)	8	8	2	14	42*	2
O=c1c2ccc(F)cc2nc2sc(Nc3ccc4c(c3)CCC4)nn12	2	/	/	4	2	/
O=C1CC(N2CCCN(C3CC(=O)N(c4ccc(F)cc4)C3=O)CC2)C(=O)N1c1ccc(F)cc1 (stereo not given)	-1	-4	2	-3	78*	6
CN(C)c1ccc(NC(=S)NC(=O)/C=C/c2ccco2)cc1	6	6	-6	8	27*	0
O=C1/C(=C\c2cccnc2)Sc2ccccc21	-22	-7	-11	-2	31*	4
COc1ccc(/C(C)=N/NC(=O)c2nnn(-c3nonc3N)c2CN(C)c2ccccc2)cc1	-3	-12	5	-6	-4	/
CC(C)CC1CC(C)(c2csc(NNC(=O)c3ccccc3)n2)OC1=O (stereo not given)	11	-12	4	12	42*	-3
O=C1N/C(=C/c2ccc(N3CCOCC3)o2)C(=O)N1c1cccc(Cl)c1	2	-2	-2	-15	30*	-7
Cc1ccc(OCc2nnc(SCC(=O)Nc3ccc(S(N)(=O)=O)cc3)n2-c2ccc(Cl)cc2)cc1	12	/	/	0	-7	/
O=C(O)Cn1c(O)c(C2=c3ccccc3=NC2=O)sc1=O	5	4	3	8	27*	10
O=C(O)CCc1ccc(-c2cccs2)o1	/	2	/	/	/	/
S=c1cnc2ccccc2[nH]1	2	6	10	7	40*	14
O=S1(=O)c2ccc(Br)cc2OC[C@@H](c2ccccc2)N1Cc1cn(CCC2OCCO2)nn1	-2	/	/	-4	0	/
CCOc1ccc(C2Nc3cccc4cccc(c34)N2)cc1OC	11	-2	3	4	1	/
O=C(CSc1nc2ccccc2n1Cc1ccccc1Cl)N/N=C\c1cccc(Oc2ccccc2)c1	-6	/	/	-1	-4	/
